According to ChEMBL document CHEMBL1131193, “Selective tight binding inhibitors of trypanosomal glyceraldehyde-3-phosphate dehydrogenase via structure-based drug design” (J Med Chem, 1998):

How the values were obtained:
[1] = Inhibitory activity was measured for Glyceraldehyde-3-phosphate dehydrogenase (GAPDH) in Leishmania. mexicana.
[2] = Inhibitory activity measured for Glyceraldehyde-3-phosphate dehydrogenase (GAPDH) in Leishmania. mexicana
Outline: (§1)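 Recombinant glycosomal GAPDH of L. mexicana, T. cruzi or T. brucei; human enzyme from erythrocytes. NADH formation followed at 340 nm, 21 °C, in 0.1 M triethanolamine-HCl pH 7.6 with DTT, NaN3, MgSO4, EDTA, 10 mM K2HPO4, 0.8 mM glyceraldehyde-3-phosphate, 0.19 mM NAD+, 5% DMSO. Reaction started with enzyme. IC50 from 0–1 min initial rates at ≥5 inhibitor levels versus DMSO control.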

[3] = tested on: GAPDH (Leishmania mexicana); experiment: Inhibitory activity was measured for Glyceraldehyde-3-phosphate dehydrogenase (up to 10 mM
[4] = Inhibitory activity was measured for Glyceraldehyde-3-phosphate dehydrogenase in Trypanosoma brucei; outline: as §1
[5] = Inhibitory activity was measured for Glyceraldehyde-3-phosphate dehydrogenase in Trypanosoma cruzi.; outline: as §1
[6] = target: Glyceraldehyde-3-phosphate dehydrogenase (Homo sapiens, UniProt P04406); experiment: Inhibitory activity was measured for Glyceraldehyde-3-phosphate dehydrogenase in human(erythrocytes); type: cell-based; outline: as §1
[7] = tested on: GAPDH (Leishmania mexicana); experiment: Inhibitory activity was measured for Glyceraldehyde-3-phosphate dehydrogenase (up to 10 mM; remark: listed apart in the source

Chain of Glyceraldehyde-3-phosphate dehydrogenase (P04406 whole entry): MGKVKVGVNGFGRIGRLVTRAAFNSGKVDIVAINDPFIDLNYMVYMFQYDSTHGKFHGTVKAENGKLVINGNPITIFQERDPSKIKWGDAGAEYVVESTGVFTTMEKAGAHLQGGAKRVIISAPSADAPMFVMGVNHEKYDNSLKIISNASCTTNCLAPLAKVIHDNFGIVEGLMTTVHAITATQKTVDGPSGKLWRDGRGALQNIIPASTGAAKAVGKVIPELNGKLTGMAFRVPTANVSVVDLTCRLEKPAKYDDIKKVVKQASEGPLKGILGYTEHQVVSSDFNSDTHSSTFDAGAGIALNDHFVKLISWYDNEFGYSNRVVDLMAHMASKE

Row | IC50 [2] [µM] | SMILES | other results
1 |  | CC(C)CCNc1ncnc2c1ncn2[C@@H]1O[C@H](CO)[C@@H](O)[C@H]1O | IC50 [1]: 3700 µM
2 | 150 | OC[C@H]1O[C@@H](n2cnc3c(NCc4cccc5ccccc45)ncnc32)[C@H](O)[C@@H]1O | 
3 | 1800 | OC[C@H]1O[C@@H](n2cnc3c(NC4CCCCCC4)ncnc32)[C@H](O)[C@@H]1O | 
4 | 3100 | Nc1ccc(CNc2ncnc3c2ncn3[C@@H]2O[C@H](CO)[C@@H](O)[C@H]2O)cc1 | 
5 |  | CC(C)Nc1ncnc2c1ncn2[C@@H]1O[C@H](CO)[C@@H](O)[C@H]1O | IC50 [3]: Not Active
6 | 800 | COc1cccc(C(=O)N[C@@H]2[C@H](O)[C@@H](CO)O[C@H]2n2cnc3c(N)ncnc32)c1 | 
7 | 250 | Nc1ncnc2c1ncn2[C@@H]1O[C@H](CO)[C@@H](O)[C@H]1NC(=O)c1cc(O)c(O)c(O)c1 | 
8 | 850 | Nc1ncnc2c1ncn2[C@@H]1O[C@H](CO)[C@@H](O)[C@H]1NC(=O)c1cccc(O)c1 | 
9 | 600 | COc1cccc(C(=O)N[C@@H]2[C@H](O)[C@@H](CO)O[C@H]2n2cnc3c(N)ncnc32)c1O | 
10 | 500 | COc1cc(C(=O)N[C@@H]2[C@H](O)[C@@H](CO)O[C@H]2n2cnc3c(N)ncnc32)ccc1O | 
11 | 4 | COc1cccc(C(=O)N[C@@H]2[C@H](O)[C@@H](CO)O[C@H]2n2cnc3c(NCc4ccccc4C)ncnc32)c1 | IC50 [4]: 30 µM; IC50 [5]: 30 µM; IC50 [6]: > 270 µM
12 | 16 | COc1cccc(C(=O)N[C@@H]2[C@H](O)[C@@H](CO)O[C@H]2n2cnc3c(NCc4ccccc4)ncnc32)c1 | IC50 [4]: 220 µM; IC50 [5]: 159 µM; IC50 [6]: > 530 µM
13 | 5.5 | COc1cccc(C(=O)N[C@@H]2[C@H](O)[C@@H](CO)O[C@H]2n2cnc3c(NCc4cccc(C)c4C)ncnc32)c1 | 
14 | 25 | COc1cccc(C(=O)N[C@@H]2[C@H](O)[C@@H](CO)O[C@H]2n2cnc3c(NCc4cc(C)ccc4C)ncnc32)c1 | 
15 | 650 | Nc1ncnc2c1ncn2[C@@H]1O[C@H](CO)[C@@H](O)[C@H]1NC(=O)c1cc(O)cc(O)c1 | 
16 | 25 | COc1cccc(C(=O)N[C@@H]2[C@H](O)[C@@H](CO)O[C@H]2n2cnc3c(NCc4ccccc4OC)ncnc32)c1 | 

Row | IC50 [2] [µM] | SMILES | other results
17 | 1200 | COc1cccc(C(=O)N[C@@H]2[C@H](O)[C@@H](CO)O[C@H]2n2cnc3c(NC(=O)C(C)C)ncnc32)c1 | 
18 | 360 | OC[C@H]1O[C@@H](n2cnc3c(NC4CCCc5ccccc54)ncnc32)[C@H](O)[C@@H]1O (some centres not stated) | 
19 | 700 | Cc1cccc(CNc2ncnc3c2ncn3[C@@H]2O[C@H](CO)[C@@H](O)[C@H]2O)c1 | 
20 |  | CCCCCNc1ncnc2c1ncn2[C@@H]1O[C@H](CO)[C@@H](O)[C@H]1O | IC50 [7]: Not Active
21 |  | CC(C)(C)Nc1ncnc2c1ncn2C1O[C@H](CO)[C@@H](O)[C@H]1O (some centres not stated) | IC50 [7]: Not Active
22 |  | CCCC(C)Nc1ncnc2c1ncn2C1O[C@H](CO)[C@@H](O)[C@H]1O (some centres not stated) | IC50 [7]: Not Active
23 | 240 | OC[C@H]1OC(n2cnc3c(NC(c4ccccc4)c4ccccc4)ncnc32)[C@H](O)[C@@H]1O (some centres not stated) | 
24 | 3400 | CC(CO)CCNc1ncnc2c1ncn2C1O[C@H](CO)[C@@H](O)[C@H]1O (some centres not stated) | 
25 | > 5400 | CCC(C)CNc1ncnc2c1ncn2C1O[C@H](CO)[C@@H](O)[C@H]1O (some centres not stated) | 
26 | 340 | OCc1ccccc1Sc1ccccc1CNc1ncnc2c1ncn2C1O[C@H](CO)[C@@H](O)[C@H]1O (some centres not stated) | 
27 | 50000 | Nc1ncnc2c1ncn2[C@@H]1O[C@H](CO)[C@@H](O)[C@H]1O [ADENOSINE] | 
28 | 700 | Cc1ccccc1CNc1ncnc2c1ncn2[C@@H]1O[C@H](CO)[C@@H](O)[C@H]1O [METRIFUDIL] | 
29 | 4200 | OC[C@H]1O[C@@H](n2cnc3c(NCc4ccccc4)ncnc32)[C@H](O)[C@@H]1O [N6-BENZYLADENOSINE] | 
30 | > 5000 | OC[C@H]1O[C@@H](n2cnc3c(NC4CCCC4)ncnc32)[C@H](O)[C@@H]1O [N6-CYCLOPENTYLADENOSINE] | 
31 | > 5000 | CC(C)=CCNc1ncnc2c1ncn2[C@@H]1O[C@H](CO)[C@@H](O)[C@H]1O [RIBOPRINE] | 
